b-catenin transl: modulators of beta-catenin nuclear translocation, primary screen, imaging, HeLa cells, immunofluorescence, high-content. AID 1665, 2009. 0.3% of 190,000 active. nuclear translocation activity, % at 5 µM;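 active = nuclear translocation activity above 50% at 5 µM, with a well cell count of 50 or more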;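 also: per-cell ratio of nuclear to cytoplasmic median beta-catenin stain intensity; plate controls were DMSO negative control for no effect and GSK-3 inhibitor IX positive control for full effect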
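test system = HeLa cells, endogenous beta-catenin | dosing = single 5 µM dose plus 0.02–20 µM confirmation series | times = compound treatment 24 h, 37°C, 5% CO2 | technique = beta-catenin immunofluorescence imaging with DAPI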
Dynein transport: inhibitors of GR-EGFP nuclear translocation, primary screen, dynein cargo transport inhibitor project, imaging, high-content, 3617.4 mouse cells; z-score, hits read low; test concentration mostly 20 µM; stimulated with dexamethasone, 1 µM; hits give low values; 0.47% of 220,000 active;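 active = plate z-score of nuclear minus cytoplasmic receptor signal below a set negative limit, without overly bright fluorescence or cell loss, cut at about -3.5 in these data, passing the limit was not always enough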;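 also: z-score of nuclear minus cytoplasmic ring GR-EGFP intensity difference per well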
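Buffer or medium – tet-free medium with charcoal-stripped serum · Signal – automated 10x imaging of fixed Hoechst-stained cells · Also added – dexamethasone agonist, 1.0 µM final, for 30 min · Incubation – induction 48 h, compound 1 h, agonist 30 min · Read-out – GR-EGFP nuclear translocation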
CHOP inhibitor: inhibitors of CHOP promoter induction, primary screen, cell-based, unfolded protein response, luciferase reporter. CHO-K1 CHOP-promoter luciferase, tunicamycin-induced, 15-18 h. inhibition, % at 10 µM. 3.8% of 220,000 active. AID 2732, 2010;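 active = compounds that reduced the stress-induced luciferase reporter signal by more than about 70% of percent inhibition, limit read from the data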;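 also: 0% = tunicamycin plus vehicle and 100% = wells without tunicamycin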
MT stabilizer: microtubule stabilizers in HeLa cells, primary screen, imaging, high-content imaging. HeLa tubulin immunostaining HCS, 24 h; share of cells brighter than vehicle mean+2SD. % tubulin-high responders, % at 10 µM. 0.83% of 200,000 active. AID 2205, 2009;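 active = plate Z-score above 3 for both tubulin-high and condensed-nucleus cell shares, with cell loss under 80%, at 10 µM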;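 also: anti alpha tubulin signal scored within the nucleus-defined area of each cell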
Lmaj promast: Leishmania major promastigote growth inhibition, primary screen; inhibition, % at 10 µM; 9% of 200,000 active; Leishmania major promastigotes, resazurin fluorescence viability; in the data active = inhibition above about 50%;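 also: promastigotes grown with compound for 44 hours at 28 °C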
Autophagy mod: autophagy modulators in MEF cells, primary screen, imaging, high-content, MEF GFP-LC3; MEF GFP-LC3 puncta imaging; test concentration mostly 10 µM; calls only at 10 µM (by protocol); 0.98% of 190,000 active; AID 463193, 2010;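 active = percentage of spot-positive cells more than 3 SD above its plate mean, without a fluorescence outlier flag or 80% toxicity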;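 also: spot-positive cell cutoff set from DMSO-treated cells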
An asterisk follows results filed as active; i = inactive; · = not tested or not shown; + = active, no number. Sampled rows, rich in hits. Any-hit rate of the full collection: about 12%.

SMILES	b-catenin transl	Dynein transport	CHOP inhibitor	MT stabilizer	Lmaj promast	Autophagy mod
CCC(=O)Oc1oc(-c2ccccc2)nc1C=Nc1ccccc1OC	0	-2.7	93*	3	-6	i
CCOC(=O)/C(C#N)=C\C1=C(N2CCOCC2)CC(C)(C)OC1	-5	-1.1	21	1	-3	i
NC(=O)N/N=C/c1ccc(-c2ccc([N+](=O)[O-])cc2)o1	4	-0.23	-4	·	·	·
N#CC1=C(N)N=C(SCc2cccc3ccccc23)C(C(N)=O)C12CCCCC2 (stereo unspecified)	·	-0.68	12	2	100*	i
CC(C)(C)c1ccccc1OCC(=O)NCCC(=O)O	-6	2.6	-11	5	99*	i
CCCN1C2CCCC1CC(NC(=S)Nc1cc(C)ccc1C)C2 (stereo unspecified)	-4	1.8	10	2	90*	i
Cc1cc(=O)[nH]c(N/N=C/C2=C(N3CCOCC3)C(=C\c3ccc(Cl)cc3)/CC2)n1	10	-1.3	49	18	-3	+
COc1ccccc1CNc1cc(CSc2ccc(Cl)cc2)nc(C)n1	·	-0.55	68	1	57*	i
CC(C)Oc1ccc(Cc2c(O)nc(NCCCN(C)C)[nH]c2=O)cc1	-1	-0.29	-2	3	0	i
C=CCn1c(C2CC2)n[nH]c1=S	2	3.3	12	4	-7	i
Cc1ccc(S(=O)(=O)C/N=C(/NC(=S)N(c2ccccc2)c2ccccc2)c2ccccc2)cc1	·	-0.59	9	1	4	i
Cc1cc(Cl)ccc1OCC(=O)N1CC(C)CC(C)C1 (stereo unspecified)	-1	-1.1	64	3	3	i
C/C(CS(=O)(=O)c1ccccc1)=N\O	-1	0.19	9	3	-3	i
O=C(CN(C(=O)CNS(=O)(=O)c1ccccc1)c1ccc2c(c1)OCCO2)NCc1ccco1	-4	-0.42	19	5	-3	i
CNC(=S)N1N=C(c2ccc(Br)cc2)CC1c1ccc(Br)cc1 (stereo unspecified)	-6	-0.5	35	1	100*	i
C=CCc1cccc(CNc2ccc(Br)cc2)c1O	-1	0.37	13	1	1	i
CC(C)c1ccc(N=C2N=C(N)c3ccccc32)cc1	0	-0.99	13	·	·	·
COCCCNC(=O)c1cc(S(=O)(=O)N2CCOCC2)ccc1SCc1cccc(OC)c1OC	1	-0.43	-3	2	0	i
CCN(CC)C(=O)C1=C(C)Nc2nnnn2C1c1cccnc1 (stereo unspecified)	·	0.055	2	4	-6	i
O=C(O)c1ccccc1C(=O)N1CC=C(c2ccccc2)CC1	0	-0.086	32	2	90*	i
c1ccc2c(c1)NC1(CCCC1)n1c-2nc2ccccc21	-1	-1.5	3	9	44	i
O=C(COC(=O)C1=COCCO1)NC1CCCCCCC1	-3	-0.27	7	2	-9	i
CCC(=O)c1cc(F)c(N2CCN(S(=O)(=O)c3ccccc3)CC2)cc1C	-4	-1.2	17	2	64*	i
CC(C)CC(NC(=O)C(NC(=O)C(Cc1ccc(OCc2ccccc2)cc1)NC(=O)OC(C)(C)C)C(C)C)C(N)=O (stereo unspecified)	1	-0.25	95*	4	9	i
CCOC(=O)NC(NCCc1ccccc1)(C(F)(F)F)C(F)(F)F	1	0.2	70*	3	-2	i
CCn1c(O)c(/C=N/N=C/c2ccccc2)c2ccc(C3=NNC(=O)CC3)cc21	·	-1.2	33	3	89*	i
COc1ccccc1Nc1nc(N)nc(CN2CCc3ccccc3C2)n1	-1	0.17	-4	6	100*	i
CSc1ccc(C2C(C#N)=C(N)Oc3c2ccc(=O)c2c(C)oc(C)c32)cc1 (stereo unspecified)	-2	-2.4	83*	5	41	i
Cc1ccc(C2SCC(=O)N2Cc2cn3ccsc3n2)o1 (stereo unspecified)	-1	-0.4	3	1	-8	+

Compound activity deposited in PubChem by several laboratories.
